Source: PubChem
This excerpt belongs to a sample that is enriched for hits.
Calb FLC: C. albicans growth modulation with fluconazole | growth inhibition, % (test concentration not listed) | C. albicans CaCi-2 (fluconazole-resistant clinical isolate) + fluconazole, Alamar Blue growth, 48 h | AID 1979 | actives 0.57% (n = 300,000);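 active means growth inhibition above about 58% in most replicates, limit read from the data, passing the limit was not always enough; inconclusive means exactly half the replicates above a set limit; inactive means most replicates below a set limit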;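 further: all wells also contain fluconazole at 8 µg/ml as a sub-toxic cotreatment; 0% = median of DMSO wells and 100% = median of geldanamycin control wells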
NALP3 yeast inh: blocks the NALP3 inflammasome reconstituted in yeast; Yeast reconstituted NLRP3/ASC/caspase-1, beta-gal luminescence, 24 h; inhibition, % at 10 µM; actives 0.39% (n = 330,000);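 active means inhibition of 50% or more; inactive means inhibition below 50%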;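 further: plate controls were induced DMSO wells for no effect and uninduced yeast grown without galactose for full effect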
PolyA inh: yeast polyadenylation inhibition. S. cerevisiae SKY197-pL101 polyadenylation reporter, beta-gal luminescence; efflux-impaired pdr1/pdr3 knockout yeast; score 100 = 6 SD above DMSO. AID 1875. actives 0.02% (n = 300,000). activity score, % at 12 µM;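 active means lowest replicate activity score at least 50, where 100 means six control SD above control mean; inconclusive means lowest score under 50 but half or more replicates reach 50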;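 further: yeast exposed to compound for 9 h at 30 °C; higher score means more reporter readthrough which indicates perturbed polyadenylation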
L major viab: reduces viability of Leishmania major promastigotes; resazurin fluorescence viability; inhibition, % at 10 µM; actives 9% (n = 200,000); in the data active means inhibition above about 50%;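 further: promastigotes grown with compound for 44 hours at 28 °C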
T cruzi repl: T. cruzi replication inhibition; AID 1885; inhibition, % (concentration not given with the values); actives 1.4% (n = 300,000); T. cruzi beta-gal in NIH3T3, luminescence, 90 h;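 active means mean inhibition across valid replicates above about 55%, limit read from the data; inconclusive means mean below that limit but half or more replicates reach it; inactive means mean below it, under half of replicates reach it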;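 further: signal also drops with host cell toxicity which is not excluded here; 0% = plate median of DMSO wells and 100% = zero luminescence signal; higher percent means less beta-gal luminescence so fewer parasites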
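Material: NIH/3T3 host cells with β-galactosidase reporter T. cruzi; Input: 5,000 host fibroblasts per well; Medium: DMEM, 2% fetal bovine serum; Compound: 50 nL DMSO compound solution per well; Schedule: 3 h host attachment, then at least 90 h co-culture; Detection: luminescent β-galactosidase signal after 60 min lysis.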
NALP1 yeast inh: NALP1 inhibition; S. cerevisiae NALP1/ASC/caspase-1 growth, X-gal OD620, 72 h; inhibition, % at 10 µM; actives 0.61% (n = 280,000); AID 2071; in the data active means inhibition mostly above about 24%, no sharp cut-off; inactive means mostly below about 32%
Numbers without * were called inactive; ? = inconclusive; . = no result given.

SMILES	Calb FLC	NALP3 yeast inh	PolyA inh	L major viab	T cruzi repl	NALP1 yeast inh
CC(C(=O)Nc1ccccc1-c1ccccc1)N(C)Cc1nc2ccccc2c(=O)[nH]1 (configuration not stated)	14.6	-13.5	-5.8	12.5	-0.2	-13.2
Cc1ccccc1/C=N/Nc1nc2ccccc2[nH]1	6.4	18.6	-6.4	79.1*	32.2	2.5
C=CCn1c(=O)c(C(=O)Nc2ccccc2C(=O)OCC)c(O)c2ccccc21	5.7	11.5	13.0	68.0*	-7.3	22.4
C[n+]1cccc(C2C(C#N)=C(N)Oc3c2ccc2ccccc32)c1 (configuration not stated)	0.7	11.9	-4.4	.	-6.8	10.0
COC(=O)C1CCN(C(=O)CCC2CCCCC2)CC1	0.1	24.1	-2.7	-7.2	-0.3	31.5
COc1ccccc1NS(=O)(=O)c1ccc(O)c(NC(=S)NCC2CCCO2)c1 (configuration not stated)	0.9	13.1	-12.1	.	-1.6	-14.3
CN(C)S(=O)(=O)c1cccc(NC(=O)COc2ccccc2C(=O)NCc2ccccc2)c1	.	9.0	.	.	.	.
Cc1ccc(C)c(N2CCN(C(=O)c3ccc4nc(-c5ccco5)c(-c5ccco5)nc4c3)CC2)c1	-0.3	6.5	-13.5	82.3*	-2.2	27.3
CC(C)(C=O)C1=CC(=O)c2ccccc2C1=O	.	.	.	55.6*	.	47.7*
Cc1cc(CN2CCCC(CO)(Cc3cccc(Cl)c3)C2)n[nH]1 (configuration not stated)	-4.0	7.2	-8.0	29.2	-7.1	-1.8
NC(=O)N/N=C/c1ccc([N+](=O)[O-])o1	.	23.9	.	.	.	.
Cc1cc(=O)n2[nH]c(N)c(N=Nc3ccccc3)c2n1	-12.1	.	-22.3	5.3	-15.8	11.7
CC(=O)n1cc([C@H]2C=C(C(=O)N3CCN(Cc4ccc5c(c4)OCO5)CC3)O[C@@H](OCc3ccc(CO)cc3)C2)c2ccccc21	25.8	22.5	-12.1	76.2*	56.0*	-9.0
CCC(C)Nc1nc(-c2cccc(OC)c2O)nc2ccccc12 (configuration not stated)	-5.2	14.8	-35.6	58.5*	40.2	14.6
O=C(CS(=O)(=O)Nc1ccc(F)cc1Cl)Nc1ccc(F)cc1Cl	78.8*	3.3	-16.8	.	-15.3	-3.3
CCOC(=O)C1(CCOc2ccccc2)CCN(Cc2ccc3nonc3c2)CC1	-3.7	19.9	8.8	92.2*	66.9*	1.9
COC(=O)[C@@]1(Cc2ccc(OC)cc2)[C@H]2c3cc(C(=O)N(C)C)n(CCc4ccc(OC)c(Br)c4)c3C[C@H]2CN1C(=O)c1ccccc1	35.2	22.6	-6.0	62.3*	-3.3	18.4
Cc1ccc(C(C)C)cc1OCC(=O)N/N=C/c1ccc2c(c1)OCCO2	-2.7	29.6	-2.3	90.0*	-15.1	40.2
COCCOc1cc(Nc2nnc(C(F)(F)F)s2)c(Cl)cc1Cl	1.3	-22.2	1.1	63.4*	-4.2	0.8
FC(F)(F)c1ccc(/C=N/N2CCN(Cc3ccccc3)CC2)cc1	-10.0	18.3	-33.1	54.1*	-4.6	25.6
CCOc1ccccc1C1c2[nH]c3ccccc3c2C[C@H]2C(=O)N(C3CC3)CC(=O)N12 (some centres not stated)	0.2	-0.1	12.0	.	4.9	0.4
Cc1cccc(NC(=S)NCCSc2ccc(Cl)cc2)c1	-30.8	16.5	-16.4	15.7	33.8	9.3
CC(C)(CN1CCN(Cc2ccccc2)CC1)NS(=O)(=O)c1ccccc1	-23.5	8.9	2.9	.	36.8	15.1
CCCCCNC1=CC(=O)CC(c2ccccc2)C1 (configuration not stated)	-12.1	10.1	-11.8	13.1	4.8	14.9
CCOc1ccc(N2C(=O)CN=C2Nc2ccccc2Cl)cc1	-2.7	5.5	-1.3	19.0	-1.6	10.7
CCn1c(=N)n(CC(=O)c2cccc([N+](=O)[O-])c2)c2ccccc21	46.1	-8.8	-12.1	15.8	0.5	26.0
O=C(c1ccc([N+](=O)[O-])cc1)N1CCSC1c1ccc(Br)cc1 (configuration not stated)	-1.5	7.7	-12.1	5.1	13.0	-7.3
O=C(CCCN1C(=O)c2cccc3cccc(c23)C1=O)N1CCN(c2ccc(F)cc2)CC1	5.6	29.4	-23.5	58.4*	15.3	8.2
O=C(Cn1c(=O)oc2cc(S(=O)(=O)N3CCc4ccccc43)ccc21)NC1CCCC1	1.2	-0.4	19.9	98.5*	7.0	16.4
C/C=C/c1ccc(OCCn2nnc3ccccc32)c(OC)c1	17.1	47.1	-9.9	.	-6.6	4.6
